# Data published in paper PMC8183215 (Journal for Immunotherapy of Cancer, 2021).
# Residues, ends and D or L forms follow the SMILES beside them.
# Assay: In vitro plasma stability
# Assay type: in vitro ADME
# Settings: rat, pH 7.4
# Procedure, shortened: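 Test compound prepared as a 1000 ng/mL stock in 0.01 M Tris-HCl (pH 7.4), then mixed in equal volume with rat plasma and incubated at 37 °C. Samples were taken at 0, 2, 5, 10, 30 and 60 min, and methanol was added to precipitate protein. After centrifugation at 12 000 rpm for 15 min and a second spin of the supernatant, UPLC-MS peak areas gave the half-life.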
row,SMILES,half-life at 500 ng/mL [min]
1,CC[C@H](C)[C@H](NC(=O)[C@@H](N)[C@@H](C)O)C(=O)N[C@@H](Cc1c[nH]c2ccccc12)C(=O)N[C@@H](CCSC)C(=O)N[C@@H](CC(C)C)C(=O)N[C@@H](CC(C)C)C(=O)N[C@@H](CCSC)C(=O)N[C@@H](CC(C)C)C(=O)N[C@@H](CCC(N)=O)C(=O)O [peptide 2] (H-TIWMLLMLQ-OH),~5
2,CC(C)C[C@H](NC(=O)[C@H](CCCCN)NC(=O)[C@H](CCCNC(=N)N)NC(=O)[C@@H]1CCCN1C(=O)[C@H](CCC(=O)O)NC(=O)CNC(=O)[C@H](Cc1ccc(O)cc1)NC(=O)[C@H](C)NC(=O)[C@@H](N)CO)C(=O)O [peptide 1] (H-SAYGEPRKL-OH; N-terminus and C-terminus assumed),~5
